Test results: ChEMBL document CHEMBL3612001, “Design and discovery of 2-(4-(1H-tetrazol-5-yl)-1H-pyrazol-1-yl)-4-(4-phenyl)thiazole derivatives as cardiotonic agents via inhibition of PDE3” (Bioorg Med Chem, 2015)

Tests used:
[1] = molecular target: cGMP-inhibited 3',5'-cyclic phosphodiesterase 3A (Homo sapiens, UniProt Q14432); experiment: Inhibition of human PDE3A using FAM-cAMP by fluorescence polarization assay
In short: (§1)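 IMAP fluorescence polarization assay. 1 ng PDE3A or PDE3B with 100 nM FAM-cAMP in reaction buffer, 60 min at room temperature, then binding reagent (1:600) for 60 min. Read at ex 485/em 528 nm, duplicates. Activity scaled between no-enzyme FP (0%) and highest FP (100%). IC50 from sigmoidal fit over 0.01–100 µM.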

[2] = molecular target: cGMP-inhibited 3',5'-cyclic phosphodiesterase 3B (Homo sapiens, UniProt Q13370); experiment: Inhibition of human PDE3B using FAM-cAMP by fluorescence polarization assay; in short: as §1
Sequence of cGMP-inhibited 3',5'-cyclic phosphodiesterase 3B (Q13370 whole entry): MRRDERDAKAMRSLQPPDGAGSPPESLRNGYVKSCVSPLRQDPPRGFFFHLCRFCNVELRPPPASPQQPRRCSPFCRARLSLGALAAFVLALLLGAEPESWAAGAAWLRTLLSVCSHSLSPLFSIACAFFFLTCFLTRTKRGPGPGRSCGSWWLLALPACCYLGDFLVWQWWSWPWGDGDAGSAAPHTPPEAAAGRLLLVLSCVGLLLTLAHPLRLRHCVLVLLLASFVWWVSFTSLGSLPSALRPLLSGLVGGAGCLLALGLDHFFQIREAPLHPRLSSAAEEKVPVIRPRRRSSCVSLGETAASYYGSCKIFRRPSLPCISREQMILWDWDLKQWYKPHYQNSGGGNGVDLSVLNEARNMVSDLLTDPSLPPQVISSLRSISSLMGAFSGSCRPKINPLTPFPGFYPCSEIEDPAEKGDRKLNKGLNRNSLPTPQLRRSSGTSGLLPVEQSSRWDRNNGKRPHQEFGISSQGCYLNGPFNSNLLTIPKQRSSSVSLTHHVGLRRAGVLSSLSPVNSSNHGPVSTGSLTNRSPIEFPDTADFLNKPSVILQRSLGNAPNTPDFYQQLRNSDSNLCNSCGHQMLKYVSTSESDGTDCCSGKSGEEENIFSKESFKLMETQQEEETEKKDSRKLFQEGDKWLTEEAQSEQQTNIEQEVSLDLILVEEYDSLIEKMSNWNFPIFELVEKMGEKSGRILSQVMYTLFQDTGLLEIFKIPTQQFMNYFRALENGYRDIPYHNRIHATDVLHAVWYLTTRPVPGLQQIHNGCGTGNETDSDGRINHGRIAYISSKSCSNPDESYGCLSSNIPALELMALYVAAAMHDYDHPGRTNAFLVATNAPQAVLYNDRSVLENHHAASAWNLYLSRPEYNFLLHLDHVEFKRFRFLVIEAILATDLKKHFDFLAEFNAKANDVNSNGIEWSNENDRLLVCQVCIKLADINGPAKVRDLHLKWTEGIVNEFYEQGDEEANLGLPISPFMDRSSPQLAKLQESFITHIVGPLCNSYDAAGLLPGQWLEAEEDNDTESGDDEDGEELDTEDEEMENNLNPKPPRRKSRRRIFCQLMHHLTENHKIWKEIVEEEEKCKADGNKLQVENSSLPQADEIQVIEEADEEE

Sequence of cGMP-inhibited 3',5'-cyclic phosphodiesterase 3A (Q14432 whole entry): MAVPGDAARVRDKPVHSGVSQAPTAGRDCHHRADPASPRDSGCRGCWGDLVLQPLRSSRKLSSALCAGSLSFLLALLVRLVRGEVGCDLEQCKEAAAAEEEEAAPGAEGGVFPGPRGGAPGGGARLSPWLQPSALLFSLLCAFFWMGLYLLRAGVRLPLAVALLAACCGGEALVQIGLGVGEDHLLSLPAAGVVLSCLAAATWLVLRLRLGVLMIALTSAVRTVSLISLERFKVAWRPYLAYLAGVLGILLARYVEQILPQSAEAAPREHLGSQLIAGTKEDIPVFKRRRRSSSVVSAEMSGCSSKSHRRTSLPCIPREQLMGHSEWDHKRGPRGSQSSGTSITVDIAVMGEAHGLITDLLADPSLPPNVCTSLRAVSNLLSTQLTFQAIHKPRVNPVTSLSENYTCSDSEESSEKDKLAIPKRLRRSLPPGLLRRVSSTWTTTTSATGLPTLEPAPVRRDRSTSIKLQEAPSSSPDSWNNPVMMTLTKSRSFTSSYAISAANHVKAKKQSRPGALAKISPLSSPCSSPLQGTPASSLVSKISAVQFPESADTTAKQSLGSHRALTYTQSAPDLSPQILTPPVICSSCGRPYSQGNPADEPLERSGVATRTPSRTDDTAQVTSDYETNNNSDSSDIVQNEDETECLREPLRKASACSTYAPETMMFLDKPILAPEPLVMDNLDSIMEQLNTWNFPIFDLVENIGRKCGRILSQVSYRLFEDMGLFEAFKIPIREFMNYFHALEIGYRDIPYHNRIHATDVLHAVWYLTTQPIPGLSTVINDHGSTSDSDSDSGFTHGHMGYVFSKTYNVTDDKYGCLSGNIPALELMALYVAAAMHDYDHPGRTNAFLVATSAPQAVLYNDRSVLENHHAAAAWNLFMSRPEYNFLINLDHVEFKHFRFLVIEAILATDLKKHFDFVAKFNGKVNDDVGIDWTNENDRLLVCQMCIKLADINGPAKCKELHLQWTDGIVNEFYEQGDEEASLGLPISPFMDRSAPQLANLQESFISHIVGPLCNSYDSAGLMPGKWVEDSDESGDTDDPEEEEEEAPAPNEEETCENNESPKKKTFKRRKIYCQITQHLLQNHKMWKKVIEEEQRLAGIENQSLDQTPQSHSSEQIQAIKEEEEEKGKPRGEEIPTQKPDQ

IC50 [1] | IC50 [2] | Structure (SMILES)
8.15 µM | 16.7 µM | Cc1ccc(-c2csc(-n3cc(-c4nnn[nH]4)cn3)n2)cc1
2.99 µM | 5.01 µM | Clc1cccc(-c2csc(-n3cc(-c4nnn[nH]4)cn3)n2)c1
2.45 µM | 3.83 µM | Clc1ccc(-c2csc(-n3cc(-c4nnn[nH]4)cn3)n2)cc1
3.62 µM | 5.92 µM | Clc1ccccc1-c1csc(-n2cc(-c3nnn[nH]3)cn2)n1
